For experiment [1], the target named is T1, Dual specificity mitogen-activated protein kinase kinase 6 (Homo sapiens) (UniProt P52564).
T1 sequence (whole entry): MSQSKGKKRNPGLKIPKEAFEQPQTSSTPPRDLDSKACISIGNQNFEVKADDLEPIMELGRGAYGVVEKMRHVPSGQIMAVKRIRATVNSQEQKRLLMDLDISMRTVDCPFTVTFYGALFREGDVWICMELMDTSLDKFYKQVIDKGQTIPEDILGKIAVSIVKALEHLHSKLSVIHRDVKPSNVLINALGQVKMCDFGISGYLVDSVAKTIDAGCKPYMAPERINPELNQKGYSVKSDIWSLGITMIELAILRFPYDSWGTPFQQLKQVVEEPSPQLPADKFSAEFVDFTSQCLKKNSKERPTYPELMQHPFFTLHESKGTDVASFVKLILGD
The experiment is described as follows: Competitive binding affinity to MEK6 (unknown origin) at 10 uM in presence of ATP relative to control.

Experiment [2] addresses Death-associated protein kinase 1 (Homo sapiens, UniProt P53355). The experiment in a line: Competitive binding affinity to DAPK1 (unknown origin) at 10 uM in presence of ATP relative to control.
The subject of experiment [3] is Tyrosine-protein kinase ABL1 (Homo sapiens), P00519 [Q252H]. The experiment is described as follows: Competitive binding affinity to ABL1 Q252H mutant (unknown origin) at 10 uM in presence of ATP relative to control.
In experiment [4] the target is Myosin-IIIa (Homo sapiens) (UniProt Q8NEV4). The experiment is described as follows: Competitive binding affinity to MYO3A (unknown origin) at 10 uM in presence of ATP relative to control.
Myosin-IIIa (Homo sapiens), sequence (Q8NEV4 whole entry): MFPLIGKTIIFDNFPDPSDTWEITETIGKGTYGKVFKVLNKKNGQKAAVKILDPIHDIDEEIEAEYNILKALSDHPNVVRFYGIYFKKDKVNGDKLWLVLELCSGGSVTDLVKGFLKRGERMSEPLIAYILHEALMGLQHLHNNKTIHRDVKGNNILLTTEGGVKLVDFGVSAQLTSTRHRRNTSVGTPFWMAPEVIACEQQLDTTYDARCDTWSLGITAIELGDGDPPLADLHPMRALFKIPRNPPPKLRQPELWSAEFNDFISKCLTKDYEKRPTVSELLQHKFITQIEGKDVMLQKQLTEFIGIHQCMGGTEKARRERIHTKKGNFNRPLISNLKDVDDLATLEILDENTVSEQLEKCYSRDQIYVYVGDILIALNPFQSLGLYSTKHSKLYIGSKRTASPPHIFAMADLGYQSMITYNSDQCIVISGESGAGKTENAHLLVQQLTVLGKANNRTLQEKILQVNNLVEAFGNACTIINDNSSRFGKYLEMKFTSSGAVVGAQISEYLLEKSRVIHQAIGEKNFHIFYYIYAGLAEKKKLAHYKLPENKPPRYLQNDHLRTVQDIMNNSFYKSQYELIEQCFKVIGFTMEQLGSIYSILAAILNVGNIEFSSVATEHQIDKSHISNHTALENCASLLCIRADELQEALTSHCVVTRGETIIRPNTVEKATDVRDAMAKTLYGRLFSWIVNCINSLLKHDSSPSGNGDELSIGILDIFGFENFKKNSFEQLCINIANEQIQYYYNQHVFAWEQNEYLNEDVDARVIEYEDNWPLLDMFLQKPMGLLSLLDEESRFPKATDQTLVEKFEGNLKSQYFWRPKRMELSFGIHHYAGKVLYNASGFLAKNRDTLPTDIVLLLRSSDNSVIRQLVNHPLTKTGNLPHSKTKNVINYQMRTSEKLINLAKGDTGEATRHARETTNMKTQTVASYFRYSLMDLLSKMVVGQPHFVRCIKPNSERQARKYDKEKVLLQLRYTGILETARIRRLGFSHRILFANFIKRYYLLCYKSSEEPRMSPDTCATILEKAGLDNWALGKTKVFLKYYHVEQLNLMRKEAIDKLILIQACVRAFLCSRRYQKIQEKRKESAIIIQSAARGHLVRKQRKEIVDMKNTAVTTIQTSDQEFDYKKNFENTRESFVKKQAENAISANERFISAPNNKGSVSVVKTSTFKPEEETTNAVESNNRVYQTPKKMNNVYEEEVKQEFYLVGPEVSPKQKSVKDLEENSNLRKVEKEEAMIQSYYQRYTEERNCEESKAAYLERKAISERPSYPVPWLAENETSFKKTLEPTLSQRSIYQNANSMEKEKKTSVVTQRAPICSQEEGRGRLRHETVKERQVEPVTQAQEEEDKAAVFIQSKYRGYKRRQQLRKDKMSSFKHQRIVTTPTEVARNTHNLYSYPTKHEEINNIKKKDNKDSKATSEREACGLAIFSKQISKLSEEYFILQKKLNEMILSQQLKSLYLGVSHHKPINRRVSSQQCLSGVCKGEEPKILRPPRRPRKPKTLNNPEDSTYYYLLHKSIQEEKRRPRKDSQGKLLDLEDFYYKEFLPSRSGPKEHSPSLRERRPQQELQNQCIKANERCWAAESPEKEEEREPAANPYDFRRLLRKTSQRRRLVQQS
The target in experiment [5] is T2, Serine/threonine-protein kinase NLK (Homo sapiens) (UniProt Q9UBE8).
T2 sequence (whole entry): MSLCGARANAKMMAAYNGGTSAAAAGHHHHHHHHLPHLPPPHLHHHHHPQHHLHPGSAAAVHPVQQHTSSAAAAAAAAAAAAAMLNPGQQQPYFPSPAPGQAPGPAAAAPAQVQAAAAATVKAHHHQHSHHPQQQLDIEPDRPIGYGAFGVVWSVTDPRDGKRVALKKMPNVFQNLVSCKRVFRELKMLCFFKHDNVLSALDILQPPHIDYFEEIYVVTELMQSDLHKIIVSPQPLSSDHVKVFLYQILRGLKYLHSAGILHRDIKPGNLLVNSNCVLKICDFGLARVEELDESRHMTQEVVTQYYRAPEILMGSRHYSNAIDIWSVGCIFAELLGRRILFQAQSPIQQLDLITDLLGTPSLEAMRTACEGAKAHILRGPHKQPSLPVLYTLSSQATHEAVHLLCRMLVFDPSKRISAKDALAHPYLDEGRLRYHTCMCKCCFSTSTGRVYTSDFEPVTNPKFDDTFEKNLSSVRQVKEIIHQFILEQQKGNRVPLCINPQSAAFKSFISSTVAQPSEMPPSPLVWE
The experiment in a line: Competitive binding affinity to NLK (unknown origin) at 10 uM in presence of ATP relative to control.

Experiment [6] deals with Proto-oncogene tyrosine-protein kinase receptor Ret (Homo sapiens), P07949 [M918T]. The experiment is described as follows: Competitive binding affinity to RET M918T mutant (unknown origin) at 10 uM in presence of ATP relative to control.
Proto-oncogene tyrosine-protein kinase receptor Ret (Homo sapiens), P07949 [M918T], sequence (P07949 whole entry M918T): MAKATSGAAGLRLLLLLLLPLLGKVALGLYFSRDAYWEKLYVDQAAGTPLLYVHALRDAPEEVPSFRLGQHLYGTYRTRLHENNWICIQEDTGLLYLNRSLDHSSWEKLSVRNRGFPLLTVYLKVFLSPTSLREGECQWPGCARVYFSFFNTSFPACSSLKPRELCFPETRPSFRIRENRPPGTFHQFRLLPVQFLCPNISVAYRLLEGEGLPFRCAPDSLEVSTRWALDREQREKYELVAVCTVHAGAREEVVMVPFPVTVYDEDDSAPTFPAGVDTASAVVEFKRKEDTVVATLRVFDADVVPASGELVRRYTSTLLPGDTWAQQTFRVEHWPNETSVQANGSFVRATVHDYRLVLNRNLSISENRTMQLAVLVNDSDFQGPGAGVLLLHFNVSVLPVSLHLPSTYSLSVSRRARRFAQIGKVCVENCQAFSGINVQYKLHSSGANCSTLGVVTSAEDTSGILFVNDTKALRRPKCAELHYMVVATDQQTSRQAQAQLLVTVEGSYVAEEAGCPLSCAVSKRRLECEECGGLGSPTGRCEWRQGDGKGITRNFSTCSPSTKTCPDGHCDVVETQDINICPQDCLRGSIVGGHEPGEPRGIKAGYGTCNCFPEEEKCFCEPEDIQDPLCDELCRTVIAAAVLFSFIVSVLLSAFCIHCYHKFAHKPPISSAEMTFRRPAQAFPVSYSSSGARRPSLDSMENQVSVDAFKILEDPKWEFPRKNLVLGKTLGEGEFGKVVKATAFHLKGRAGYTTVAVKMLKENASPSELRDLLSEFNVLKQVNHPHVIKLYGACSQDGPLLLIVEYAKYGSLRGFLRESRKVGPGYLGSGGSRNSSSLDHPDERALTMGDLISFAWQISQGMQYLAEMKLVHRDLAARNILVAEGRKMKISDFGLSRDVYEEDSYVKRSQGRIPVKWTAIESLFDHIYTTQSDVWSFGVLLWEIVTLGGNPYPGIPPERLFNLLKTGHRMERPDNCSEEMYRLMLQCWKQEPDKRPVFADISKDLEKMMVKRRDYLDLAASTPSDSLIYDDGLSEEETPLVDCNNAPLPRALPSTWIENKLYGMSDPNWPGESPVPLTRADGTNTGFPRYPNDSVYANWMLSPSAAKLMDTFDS
Experiment [7] deals with T3, Serine/threonine-protein kinase LATS2 (Homo sapiens) (UniProt Q9NRM7).
T3 sequence (whole entry): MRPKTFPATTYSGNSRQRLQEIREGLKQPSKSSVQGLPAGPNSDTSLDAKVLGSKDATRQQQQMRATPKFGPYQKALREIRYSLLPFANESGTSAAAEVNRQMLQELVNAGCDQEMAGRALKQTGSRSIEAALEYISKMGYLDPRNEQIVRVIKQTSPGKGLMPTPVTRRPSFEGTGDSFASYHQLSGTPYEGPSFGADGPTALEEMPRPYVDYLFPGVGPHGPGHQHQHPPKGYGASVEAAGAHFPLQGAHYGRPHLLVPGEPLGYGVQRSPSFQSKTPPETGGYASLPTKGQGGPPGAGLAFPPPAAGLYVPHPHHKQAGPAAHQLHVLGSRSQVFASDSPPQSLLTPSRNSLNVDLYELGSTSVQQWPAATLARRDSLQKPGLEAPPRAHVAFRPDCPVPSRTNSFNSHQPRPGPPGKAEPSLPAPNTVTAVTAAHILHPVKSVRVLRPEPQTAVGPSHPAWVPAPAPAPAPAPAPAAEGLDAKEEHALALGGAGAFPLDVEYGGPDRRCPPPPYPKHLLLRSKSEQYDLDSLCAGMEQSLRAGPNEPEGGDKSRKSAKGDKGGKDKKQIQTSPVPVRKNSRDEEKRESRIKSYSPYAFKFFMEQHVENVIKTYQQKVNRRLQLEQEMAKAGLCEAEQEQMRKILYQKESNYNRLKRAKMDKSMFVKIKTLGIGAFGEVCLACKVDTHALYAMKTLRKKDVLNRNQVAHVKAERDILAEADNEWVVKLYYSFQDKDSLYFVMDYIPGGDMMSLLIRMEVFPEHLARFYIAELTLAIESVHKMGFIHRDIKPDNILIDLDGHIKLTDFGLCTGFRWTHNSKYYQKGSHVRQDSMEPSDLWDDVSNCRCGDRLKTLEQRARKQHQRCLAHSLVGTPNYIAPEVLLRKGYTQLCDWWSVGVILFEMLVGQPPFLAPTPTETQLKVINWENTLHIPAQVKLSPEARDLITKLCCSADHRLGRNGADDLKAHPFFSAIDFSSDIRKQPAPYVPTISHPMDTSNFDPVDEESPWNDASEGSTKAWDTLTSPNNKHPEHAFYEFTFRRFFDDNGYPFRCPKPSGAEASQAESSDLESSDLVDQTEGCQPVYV
The experiment is described as follows: Competitive binding affinity to LATS2 (unknown origin) at 10 uM in presence of ATP relative to control.

For experiment [8], the target named is Serine/threonine-protein kinase N2 (Homo sapiens) (UniProt Q16513). The experiment is described as follows: Competitive binding affinity to PKN2 (unknown origin) at 10 uM in presence of ATP relative to control. The method in brief: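 In vitro ATP-site competition binding assay across a diverse panel of 128 kinases, with compound tested at a single concentration. Kinase selectivity scores (S15) were calculated from the panel profiles.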
Serine/threonine-protein kinase N2 (Homo sapiens), sequence (Q16513 whole entry, looked up): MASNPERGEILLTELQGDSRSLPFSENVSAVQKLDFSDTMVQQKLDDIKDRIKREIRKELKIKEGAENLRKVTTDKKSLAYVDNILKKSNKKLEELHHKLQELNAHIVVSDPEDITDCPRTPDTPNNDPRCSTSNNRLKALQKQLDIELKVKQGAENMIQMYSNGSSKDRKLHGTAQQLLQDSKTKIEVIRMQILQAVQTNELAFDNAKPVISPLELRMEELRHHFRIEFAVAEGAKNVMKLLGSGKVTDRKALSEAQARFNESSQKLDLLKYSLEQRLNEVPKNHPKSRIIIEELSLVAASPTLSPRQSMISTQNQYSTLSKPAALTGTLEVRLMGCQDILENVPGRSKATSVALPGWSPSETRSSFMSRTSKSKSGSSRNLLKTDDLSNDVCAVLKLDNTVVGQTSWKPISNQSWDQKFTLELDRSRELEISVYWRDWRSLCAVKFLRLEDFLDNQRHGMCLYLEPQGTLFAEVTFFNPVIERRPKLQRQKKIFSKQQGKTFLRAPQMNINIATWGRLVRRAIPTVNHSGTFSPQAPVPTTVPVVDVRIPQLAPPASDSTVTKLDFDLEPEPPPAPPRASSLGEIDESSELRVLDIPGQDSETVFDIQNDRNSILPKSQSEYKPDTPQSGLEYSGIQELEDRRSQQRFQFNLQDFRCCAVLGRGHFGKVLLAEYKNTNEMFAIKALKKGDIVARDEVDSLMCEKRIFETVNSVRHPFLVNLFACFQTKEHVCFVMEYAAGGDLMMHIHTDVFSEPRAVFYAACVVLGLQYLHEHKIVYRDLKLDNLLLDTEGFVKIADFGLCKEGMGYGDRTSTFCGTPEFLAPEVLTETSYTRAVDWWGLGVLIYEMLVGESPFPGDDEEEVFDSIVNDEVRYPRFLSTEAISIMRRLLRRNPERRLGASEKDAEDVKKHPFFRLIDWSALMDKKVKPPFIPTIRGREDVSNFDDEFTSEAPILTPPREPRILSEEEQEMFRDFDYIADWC

Where only a bound is given, the exact number is not on record here.

Death-associated protein kinase 1, sequence (P53355 whole entry, looked up): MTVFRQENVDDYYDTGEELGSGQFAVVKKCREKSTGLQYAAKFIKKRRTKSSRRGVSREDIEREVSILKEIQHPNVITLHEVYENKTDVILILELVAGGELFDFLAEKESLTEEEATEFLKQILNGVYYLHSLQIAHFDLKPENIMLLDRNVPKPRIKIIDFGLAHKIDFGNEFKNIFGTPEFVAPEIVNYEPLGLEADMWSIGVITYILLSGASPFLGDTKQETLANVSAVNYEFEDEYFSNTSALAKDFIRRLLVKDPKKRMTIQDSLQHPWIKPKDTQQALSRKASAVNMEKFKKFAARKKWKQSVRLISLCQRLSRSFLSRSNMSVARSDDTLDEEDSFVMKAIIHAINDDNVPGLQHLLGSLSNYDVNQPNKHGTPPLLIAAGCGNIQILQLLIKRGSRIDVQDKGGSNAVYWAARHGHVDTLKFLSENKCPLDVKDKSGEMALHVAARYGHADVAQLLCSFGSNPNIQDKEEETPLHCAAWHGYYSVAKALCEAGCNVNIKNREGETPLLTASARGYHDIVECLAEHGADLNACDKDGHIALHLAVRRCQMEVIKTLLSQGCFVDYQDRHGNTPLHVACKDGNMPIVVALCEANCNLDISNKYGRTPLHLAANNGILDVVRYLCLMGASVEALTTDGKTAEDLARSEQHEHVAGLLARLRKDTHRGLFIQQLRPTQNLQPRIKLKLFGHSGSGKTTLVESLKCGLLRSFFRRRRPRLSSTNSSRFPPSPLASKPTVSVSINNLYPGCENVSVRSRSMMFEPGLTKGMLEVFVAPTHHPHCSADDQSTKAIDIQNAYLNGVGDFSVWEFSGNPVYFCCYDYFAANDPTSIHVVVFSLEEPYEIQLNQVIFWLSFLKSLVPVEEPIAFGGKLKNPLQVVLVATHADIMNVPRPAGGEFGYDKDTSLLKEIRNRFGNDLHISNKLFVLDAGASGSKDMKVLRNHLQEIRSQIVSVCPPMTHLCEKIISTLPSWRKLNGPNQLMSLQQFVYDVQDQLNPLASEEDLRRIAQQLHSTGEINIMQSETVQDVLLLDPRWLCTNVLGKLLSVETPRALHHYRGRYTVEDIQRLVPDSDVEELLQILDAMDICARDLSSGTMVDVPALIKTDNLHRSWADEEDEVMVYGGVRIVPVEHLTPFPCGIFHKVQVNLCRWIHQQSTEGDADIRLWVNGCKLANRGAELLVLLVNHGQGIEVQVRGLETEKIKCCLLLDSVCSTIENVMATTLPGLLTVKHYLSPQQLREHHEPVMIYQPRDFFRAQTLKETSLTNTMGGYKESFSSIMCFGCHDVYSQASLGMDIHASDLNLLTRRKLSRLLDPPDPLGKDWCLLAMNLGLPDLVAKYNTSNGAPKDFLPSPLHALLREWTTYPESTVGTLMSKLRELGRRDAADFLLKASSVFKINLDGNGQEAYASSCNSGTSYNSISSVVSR

For `CS(=O)(=O)CCCOc1cccc2c1ccn2-c1ccnc(N[C@H]2CC[C@H](C(=O)N3CCC(O)CC3)CC2)n1`, the inhibition in experiment [1] and in experiment [2] was above 85% in each case.
Take `O[C@H]1CC[C@H](Nc2nccc(-n3ccc4ccccc43)n2)CC1`: the inhibition – broadly, the drop in the measured response relative to a control, in per cent – in experiment [1] was 90%; in experiment [3] it was below 50%; in experiment [4], below 50%; in experiment [2] it was below 50%; in experiment [5] it was below 50%; in experiment [6], below 50%. Also, the inhibition in experiment [7] and in experiment [8] was below 50% throughout.
As to `O[C@H]1CC[C@H](Nc2nccc(-n3ncc4ccccc43)n2)CC1`, the inhibition was 90% in experiment [1]; below 50% in experiment [3]; below 50% in experiment [4]; below 50% in experiment [2]; below 50% in experiment [5]; below 50% in experiment [6]. Further, the inhibition in experiment [7] and in experiment [8] was below 50% in each case.
Consider `O[C@H]1CC[C@H](Nc2nccc(-c3n[nH]c4ccccc34)n2)CC1`, for which the inhibition in experiment [3] is below 50%; in experiment [5], 90%; in experiment [8], 67%.
Take `O[C@H]1CC[C@H](Nc2nccc(-n3nnc4ccccc43)n2)CC1`: the inhibition in experiment [1] is 96%; in experiment [3] it was 74%; in experiment [4], below 50%; in experiment [2], 98%; in experiment [5], below 50%; in experiment [6], below 50%. Moreover, the inhibition was below 50% in experiment [7] and 69% in experiment [8].

For the origin of these results see ChEMBL document CHEMBL2424622, “Development of amino-pyrimidine inhibitors of c-Jun N-terminal kinase (JNK): kinase profiling guided optimization of a 1,2,3-benzotriazole lead” (Bioorg Med Chem Lett, 2013).
